Experimental data as given in article PMC8419023 (Structure (London, England : 1993), 2021).
Where a chain is given by its changes, count along the chain named. Numbers in names are those of the source.

Key:
CDK2-cyclin A = CDK2-cyclin A (Homo sapiens, UniProt P20248+P24941); experiment: GST pull down, CDK2-cyclin A; format: binding; conditions: 25 mM HEPES pH 7.5, 150 mM NaCl, 1 mM DTT, 0.01% NP-40; 1 h, 4°C; SDS-PAGE; three experiments; Figure 1B
Procedure, shortened: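 Bacterially expressed proteins: CDK2 (1–298) as a GST fusion, cyclin A (1–432 or 173–432) as a 6XHis fusion. […] Incubated 1 h at 4 °C with mild agitation, washed three times in binding buffer, and bound material analysed by SDS-PAGE; repeated 2–3 times.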

[1] = molecular target: CDK2-cyclin A (Surface 2, hydrophobic patch); experiment: Fluorescence polarization displacement of FITC-p27^27−36 from CDK2-cyclin A; format: binding, human

B1: Skp2^Δ1−88: Skp2 lacking the first 88 residues (protein)
chain 1: RENFPGVSWDSLPDELLLGIFSCLCLPELLKVSGVCKRWYRLASDESLWQTLDLTGKNLHPDVTGRLLSQGVIAFRCPRSFMDQPLAEHFSPFRVQHMDLSNSVIEVSTLHGILSQCSKLQNLSLEGLRLSDPIVNTLAKNSNLVRLNLSGCSGFSEFALQTLLSSCSRLDELNLSWCFDFTEKHVQVAVAHVSETITQLNLSGYRKNLQKSDLSTLVRRCPNLVHLDLSDSVMLKNDCFQEFFQLNYLQHLSLSRCYDIIPETLLELGEIPTLKTLQVFGIVPDGTLQLLKEALPHLQINCSHFTTIARPTIGNKKNQEIWGIKCRLTLQKPSCL
chain 2: MPSIKLQSSDGEIFEVDVEIAKQSVTIKTMLEDLGMDPVPLPNVNAAILKKVIQWCTHHKDDPGSGGTDDIPVWDQEFLKVDQGTLFELILAANYLDIKGLLDVTCKTVANMIKGKTPEEIRKTFNIKNDFTEEEEAQVRKENQWCEEK
modifications: left off: GST, end not stated, kept | His6, end not stated, state not stated
pull down / binding of CDK2-cyclin A^173−432 with or without Cks1 (CDK2-cyclin A): could not bind CDK2-cyclin A in the absence of Cks1

B2: F79A/I81A/R83A: full length Skp2 (Skp1-Skp2^1−424) with Motif 2 mutation F79A/I81A/R83A (protein)
chain 1: MHRKHLQEIPDLSSNVATSFTWGWDSSKTSELLSGMGVSALEKEEPDSENIPQELLSNLGHPESPPRKRLKSKGSDKDAVAVARPKLNRENFPGVSWDSLPDELLLGIFSCLCLPELLKVSGVCKRWYRLASDESLWQTLDLTGKNLHPDVTGRLLSQGVIAFRCPRSFMDQPLAEHFSPFRVQHMDLSNSVIEVSTLHGILSQCSKLQNLSLEGLRLSDPIVNTLAKNSNLVRLNLSGCSGFSEFALQTLLSSCSRLDELNLSWCFDFTEKHVQVAVAHVSETITQLNLSGYRKNLQKSDLSTLVRRCPNLVHLDLSDSVMLKNDCFQEFFQLNYLQHLSLSRCYDIIPETLLELGEIPTLKTLQVFGIVPDGTLQLLKEALPHLQINCSHFTTIARPTIGNKKNQEIWGIKCRLTLQKPSCL
chain 2: B1 chain 2
modifications: left off: GST, end not stated, cleaved | His6, end not stated, cleaved
IC50 ([1]; 25 nM FITC-p27^27−36, CDK2-cyclin A 6.25 μM, HEPES pH 7.5, 30 min, N=4, Figure 3E): not determinable
displacement of FITC-p27^27−36 (in words) ([1]; CDK2-cyclin A 6.25 μM, N=4, Figure 3E): greatly compromised for this function

B3: 4A mutant of Skp2^1−424: full-length Skp2 with L32A/L33A/S39A/L41A (Motif 1 mutant) (protein)
chain 1: B2 chain 1 with L32A, L33A, S39A, L41A, A79F, A81I, A83R
chain 2: B1 chain 2
modifications: left off: GST, end not stated, cleaved | His6, end not stated, cleaved
loss of displacement effectiveness versus wild-type ([1]; mutant versus wild-type Skp2^1−424, FITC-p27^27−36, Figure 4F): 3 fold
